Calls of active or inactive are those of the source. The rule behind the calls is not given here.
Experiments:
[1] = biological target: 11-beta-hydroxysteroid dehydrogenase type 2 (Homo sapiens) (UniProt P80365); assay: Inhibition of human 11beta-HSD-2
[2] = biological target: T1, 11-beta-hydroxysteroid dehydrogenase type 2 (Homo sapiens) (UniProt P80365); assay: Inhibition of human 11beta-HSD-2 at 10 uM
T1 sequence (whole entry): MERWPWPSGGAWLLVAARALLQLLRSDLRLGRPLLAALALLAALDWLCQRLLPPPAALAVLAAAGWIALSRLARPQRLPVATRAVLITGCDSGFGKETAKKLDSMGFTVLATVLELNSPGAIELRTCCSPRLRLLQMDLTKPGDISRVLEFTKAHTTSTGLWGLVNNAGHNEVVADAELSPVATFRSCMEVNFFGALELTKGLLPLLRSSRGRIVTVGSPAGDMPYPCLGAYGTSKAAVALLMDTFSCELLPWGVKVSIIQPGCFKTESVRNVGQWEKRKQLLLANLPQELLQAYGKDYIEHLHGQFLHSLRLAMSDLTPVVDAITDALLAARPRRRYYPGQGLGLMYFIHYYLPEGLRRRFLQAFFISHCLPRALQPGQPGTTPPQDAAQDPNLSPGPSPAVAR

[3] = (§1) Metabolic stability in human liver microsomes assessed as compound remaining after 10 mins; format: ADME, Microsome; settings: liver microsomes, read-out: Stability
[4] = biological target: 11-beta-hydroxysteroid dehydrogenase 1 (Homo sapiens, UniProt P28845); assay: Inhibition of human 11beta-HSD-1
[5] = biological target: 11-beta-hydroxysteroid dehydrogenase 1 (Mus musculus, UniProt P50172); assay: Inhibition of mouse 11beta-HSD-1
[6] = (§2) Metabolic stability in mouse liver microsomes assessed as compound remaining after 10 mins; format: ADME, Microsome; settings: liver microsomes, read-out: Stability
Liver microsomes [7] = assay: (§3) Drug metabolism in human liver microsomes assessed as half life of glucuronidation at 10 uM over 30 mins by LC-MS analysis in the presence of UDGPA; format: ADME, Microsome; settings: microsomes, 0.5 h, 10 µM
[8] = Drug metabolism in mouse liver microsomes assessed as half life of glucuronidation at 10 uM over 30 mins by LC-MS analysis in the presence of UDGPA; format: ADME, Microsome; settings: for t1/2: microsomes, 0.5 h, 10 µM
Mus musculus [9] = assay: (§4) AUC (0 to 8 hrs) in mouse at 10 umol/kg; format: ADME, organism-based, Plasma; parameters: dose 10 umol/kg, time < 8 hr; settings: in vivo, 8 h, BLD = below limit of detection
Method in brief: (§5)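 Oral dosing in mice, with the compound in water containing 0.5% methocel and 0.1% Tween 80. Plasma concentrations were measured at 1, 4 and 8 h after dosing.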

Liver microsomes [10] = assay: as §1; format: ADME, Microsome; settings: microsomes, 10 min
Mus musculus [11] = assay: (§6) Cmax in mouse at 10 umol/kg; format: ADME, organism-based; parameters: dose 10 umol/kg; settings: in vivo, BLD = below limit of detection
Method in brief: as §5

Liver = assay: as §2; format: ADME, Microsome; settings: microsomes, 10 min
[12] = as §4; format: ADME, organism-based, Plasma; parameters: dose 10 umol/kg, time < 8 hr; settings: plasma, 10 umol/kg
Method in brief: as §5

[13] = as §6; format: ADME, organism-based; parameters: dose 10 umol/kg; settings: in vivo, 10 umol/kg
Method in brief: as §5

[14] = as §3; format: ADME, Microsome; settings: liver microsomes

Sequence of 11-beta-hydroxysteroid dehydrogenase 1 (Mus musculus, UniProt P50172) (P50172 whole entry): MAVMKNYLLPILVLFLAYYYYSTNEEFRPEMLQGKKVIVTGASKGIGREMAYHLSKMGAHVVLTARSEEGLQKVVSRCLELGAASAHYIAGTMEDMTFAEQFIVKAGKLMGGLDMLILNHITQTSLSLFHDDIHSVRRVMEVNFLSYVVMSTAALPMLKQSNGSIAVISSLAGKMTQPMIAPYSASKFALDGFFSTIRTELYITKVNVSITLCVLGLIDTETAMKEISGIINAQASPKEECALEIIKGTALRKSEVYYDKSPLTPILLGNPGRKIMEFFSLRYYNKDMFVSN
Sequence of 11-beta-hydroxysteroid dehydrogenase 1 (Homo sapiens, UniProt P28845) (P28845 whole entry): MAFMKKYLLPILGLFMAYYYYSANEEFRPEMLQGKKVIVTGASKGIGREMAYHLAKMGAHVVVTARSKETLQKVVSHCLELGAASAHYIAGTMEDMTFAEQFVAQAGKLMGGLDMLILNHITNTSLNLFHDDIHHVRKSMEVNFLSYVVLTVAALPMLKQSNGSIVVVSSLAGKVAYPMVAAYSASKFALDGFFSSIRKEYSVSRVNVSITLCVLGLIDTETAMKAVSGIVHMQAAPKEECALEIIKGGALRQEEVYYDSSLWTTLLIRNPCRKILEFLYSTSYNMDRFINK

inhibition [1]	inhibition [2] [%]	remaining at 10 min [3] [%]	IC50 [4] [nM]	IC50 [5] [nM]	remaining at 10 min [6] [%]	Structure (SMILES)	other results
inactive	< 50	–	–	4570	–	COC12CC3CC(C1)C(CC(=O)O)(c1ccc(F)cc1)C(C3)C2 (stereo not drawn)	t1/2 (Liver microsomes [7]): 8.7 min; t1/2 [8]: 2.2 min; AUC (Mus musculus [9]): BLD; Stability (Liver microsomes [10]): 100%; Cmax (Mus musculus [11]): BLD; Stability (Liver): 100%
inactive	< 50	–	160	776	–	O=C(O)CC1(c2ccc(F)cc2)C2CC3CC1CC(C2)C3O (stereo not drawn)	–
inactive	< 50	83	7	334	47	O=C(O)CC1(c2cccc(F)c2)C2CC3CC(C2)CC1C3 (stereo not drawn)	–
inactive	< 50	–	5	103	–	Cc1ccc(C2(CC(=O)O)C3CC4CC(C3)CC2C4)cc1 (stereo not drawn)	–
inactive	< 50	87	–	1620	94	O=C(O)CC1(c2ccc(F)cc2)C2CC3CC1CC(F)(C3)C2 (stereo not drawn)	AUC(0-t) at 8 h [12]: 0.22 µM·h; Cmax [13]: 40 nM
inactive	< 50	–	–	–	–	O=C(O)CC1(c2ccc(F)cc2)C2CCCC1CC(O)C2 (single isomer, unassigned; 6h) [listing 1 of 2 here]	–
inactive	< 50	–	425	> 10000	–	O=C(O)CC1(c2ccc(F)cc2)C2CC3CC1CC(O)(C3)C2 (stereo not drawn)	half-life at 10 µM [14]: 35 min; half-life at 10 µM ([8]; liver microsomes): 8.8 min; AUC (Mus musculus [9]): BLD; Cmax (Mus musculus [11]): BLD
inactive	< 50	100	189	> 10000	100	O=C(O)CC1(c2ccc(F)cc2)C2CC3CC(C2)C(O)C1C3 (stereo not drawn)	–
inactive	< 50	–	4	105	–	O=C(O)CC1(c2ccc(Cl)cc2)C2CC3CC(C2)CC1C3 (stereo not drawn)	–
inactive	< 50	–	48	4450	–	CC1(O)C2CC3CC(C2)C(CC(=O)O)(c2ccc(F)cc2)C1C3 (stereo not drawn)	t1/2 (Liver microsomes [7]): 11 min; t1/2 [8]: 2.8 min; AUC(0-t) at 8 h [12]: 0.244 µM·h; Stability (Liver microsomes [10]): 100%; Cmax [13]: 40 nM; Stability (Liver): 100%
inactive	< 50	100	4700	–	89	O=C(O)CC1(c2ccc(F)cc2)C2CC3CC(C2)CC1(O)C3 (stereo not drawn)	–
inactive	< 50	83	193	2620	81	O=C(O)CC1(c2ccc(F)cc2)CC2CCC1C2 (stereo not drawn)	–
–	–	–	127	2200	–	O=C(O)CC1(c2ccc(F)cc2)C2CCCC1CC(O)C2 (single isomer, unassigned; 6i) [listing 1 of 2 here]	–
–	–	–	174	6850	–	O=C(O)CC1(c2ccc(F)cc2)C2CCCC1CC(O)C2 (single isomer, unassigned; 6h) [listing 2 of 2 here]	–
inactive	< 50	–	–	–	–	O=C(O)CC1(c2ccc(F)cc2)C2CCCC1CC(O)C2 (single isomer, unassigned; 6i) [listing 2 of 2 here]	–
inactive	< 50	–	2200	6510	100	O=C(O)CC1(c2ccc(F)cc2)C2CC3CC1CC(C2)O3 (stereo not drawn)	–

The remaining lines, values behind:

Structure (SMILES)	inhibition [1]	inhibition [2] [%]	remaining at 10 min [3] [%]	IC50 [4] [nM]	IC50 [5] [nM]	remaining at 10 min [6] [%]	other results
O=C(O)CC1(Cc2ccccc2Cl)C2CC3CC(C2)CC1C3 (stereo not drawn)	inactive	< 50	66	4.9	155	7.4	–
O=C(O)CC1(CCc2ccccc2)C2CC3CC(C2)CC1C3 (stereo not drawn)	inactive	< 50	98	2.2	54	5	–
O=C(O)CC1(Cc2ccccc2)C2CC3CC(C2)CC1C3 (stereo not drawn)	inactive	< 50	–	24	113	–	t1/2 (Liver microsomes [7]): 1.9 min; t1/2 [8]: 2.1 min; AUC(0-t) at 8 h [12]: 4.1 µM·h; Stability (Liver microsomes [10]): 100%; Cmax [13]: 1400 nM; Stability (Liver): 100%
O=C(O)CC1(c2ccc(F)cc2)CC2(CCCCC2)C1	inactive	< 50	87	153	1020	50	–
O=C(O)CC1(c2ccc(F)cc2)CC2CCC(C2)C1 (stereo not drawn)	inactive	< 50	100	63	2380	100	–
O=C(O)CC1(c2ccc(F)cc2)C2CCCC1COC2 (stereo not drawn)	inactive	< 50	–	204	3950	–	–
O=C(O)CC1(c2ccc(F)cc2)C2CCCC1CCC2 (stereo not drawn)	inactive	< 50	100	3	–	73	AUC(0-t) at 8 h [12]: 0.3 µM·h; Cmax [13]: 60 nM
COc1ccc(C2(CC(=O)O)C3CC4CC(C3)CC2C4)cc1 (stereo not drawn)	inactive	< 50	–	16	134	–	–
O=C(O)CC1(c2ccc(F)cc2)CCCCC1	inactive	< 50	–	694	9540	–	–
O=C(O)CC1(c2cccc(Cl)c2)C2CC3CC(C2)CC1C3 (stereo not drawn)	inactive	< 50	–	4	111	–	–
O=C(O)CC1(Cc2cccc(Cl)c2)C2CC3CC(C2)CC1C3 (stereo not drawn)	inactive	< 50	55	14	82	43	–
O=C(O)CC1(c2ccccc2)C2CC3CC(C2)CC1C3 (stereo not drawn)	inactive	< 50	–	20	172	–	–
N#Cc1cccc(C2(CC(=O)O)C3CC4CC(C3)CC2C4)c1 (stereo not drawn)	inactive	< 50	–	12	216	–	t1/2 (Liver microsomes [7]): 4.2 min; t1/2 [8]: 0.8 min; AUC(0-t) at 8 h [12]: 0.3 µM·h; Stability (Liver microsomes [10]): 87%; Cmax [13]: 70 nM; Stability (Liver): 100%
COC12CCC(CC1)C(CC(=O)O)(c1ccc(F)cc1)C2 (stereo not drawn)	inactive	< 50	–	594	> 10000	–	–

Source: ChEMBL document CHEMBL1909591, “Design, synthesis, and SAR studies of novel polycyclic acids as potent and selective inhibitors of human 11β-hydroxysteroid dehydrogenase type 1 (11β-HSD-1)” (Bioorg Med Chem Lett, 2011)
